Source: ChEMBL document CHEMBL1148265, “Synthesis and biological activity of N-aryl-2-aminothiazoles: potent pan inhibitors of cyclin-dependent kinases” (Bioorg Med Chem Lett, 2004)

Legend:
[1] = molecular target: Cyclin-dependent kinase 4/cyclin D (Homo sapiens, UniProt P11802); assay: Inhibition of Cyclin-dependent kinase 4-cyclin D; type: protein-complex assay
How it was run: (§1)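 Cell-free kinase assay with the CDK/cyclin complex as enzyme. Read-out is phosphorylation of RB protein as substrate. IC50 values were reported.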

A2780 = assay: Cytotoxic effect on human ovarian (A2780) cancer cell line; type: functional, cell-based
[2] = molecular target: Cyclin-dependent kinase 1/cyclin B (Homo sapiens, UniProt P06493); assay: Inhibition of cyclin-dependent kinase 1-cyclin B; type: protein-complex assay; how it was run: as §1
[3] = molecular target: Cyclin-dependent kinase 2/cyclin E (Homo sapiens, UniProt P24941); assay: Inhibition of Cyclin-dependent kinase 2-cyclin E; type: protein-complex assay; how it was run: as §1
Mus musculus [4] = assay: In vivo anticancer activity of compound was determined as increase in survival time of treated groups versus untreated control against P388 murine leukemia in mice at 4 mg/kg; type: functional
How it was run: (§2)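 P388 murine leukemia cells implanted ip into immunocompetent mice. Drug given ip right after implantation, then once daily for 7 days (qdx7). Efficacy read as increase in lifespan, reported as the ratio of lifespan of the treated group (T) to the control group (C) (%T/C).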

Mus musculus [5] = organism: Mus musculus; assay: Compound was tested binding to mouse serum; type: functional
How it was run: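 Free versus bound fraction measured by equilibrium dialysis against mouse serum.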

Mus musculus [6] = assay: In vivo anticancer activity of compound was determined as increase in survival time of treated groups versus untreated control against P388 murine leukemia in mice at 90 mg/kg; type: functional; how it was run: as §2

Row | SMILES | IC50 [1] [nM] | IC50 (A2780) [nM] | IC50 [2] [nM] | IC50 [3] [nM] | T/C (Mus musculus [4]) [%] | Binding (Mus musculus [5]) [%] | T/C (Mus musculus [6]) [%]
1 | CC(C)(C)c1cnc(CSc2cnc(Nc3cccnc3)s2)o1 | 130 | 50 | 10 | 3 |  |  | 
2 | CC(C)(CO)CNCc1ccc(Nc2ncc(SCc3ncc(C(C)(C)C)o3)s2)nc1 | 26 | 3 | 18 | 3 | 156 | 90 | 
3 | CC(C)(C)c1cnc(CSc2cnc(Nc3ccccn3)s2)o1 | 9 | 10 | 4 | 2 |  |  | 
4 | CC(C)(C)c1cnc(CSc2cnc(NC(=O)Cc3cccnc3)s2)o1 | 1090 | 240 | 80 | 5 |  |  | 
5 | CC(C)(C)c1cnc(CSc2cnc(Nc3ccccc3)s2)o1 | 78 | 140 | 12 | 4 |  |  | 
6 | CC(C)(C)c1cnc(CSc2cnc(Nc3ccc(S(=O)(=O)NCCO)cc3)s2)o1 | 233 | 69 | 10 | 2 |  | 97 | 180
